Experimental data pooled from the literature.
Each line is one published result; the experiments were not run side by side.
Target: Transient receptor potential cation channel subfamily M member 6 (TRPM6, Homo sapiens, UniProt Q9BX84)

| Compound | assay | setting | remaining binding [%] |
| --- | --- | --- | --- |
| N[C@@H]1CCN(c2nccc(-c3cnn4ncccc34)n2)C1 | binding | 1 µM | 100 |
| O=C(NCCCN1CCOCC1)c1ccc(Nc2nccc(-c3cc4ccccc4s3)n2)cc1 | binding, competition with immobilised ligand | 1 µM | 100 |
| COc1ccnn2ncc(-c3ccnc(N(C)C)n3)c12 | binding | 1 µM | 82 |
| CNC(=O)[C@@H]1CC[C@@H](n2c(-c3ccc4cnccc4c3)nc3ccc(C(=O)NCc4cccc(C(N)=O)c4)cc32)C1 | binding, competition with immobilised ligand | 1 µM | 83 |
| O=C(c1ccc(Nc2nccc(-c3cc4ccccc4s3)n2)cc1)N1CCC(N2CCCC2)CC1 | binding, competition with immobilised ligand | 1 µM | 100 |
| COc1ncc2cc3ccccc3nc2c1C#N | cell-free assay, competition with immobilised ligand | 5 µM | 92 |
| O=C(NCC1CCOCC1)c1n[nH]cc1NC(=O)c1c(F)cccc1F | binding, competition with immobilised ligand | 1 µM | 85 |
| CS(=O)(=O)N1CCCC(NC(=O)[C@H](CCC2CCCCC2)NC(=O)c2ccc(CNC(=O)c3cnc4ccccn34)cc2)C1 (some centres unmarked) | cell-free assay, competition with immobilised ligand | 0.1 µM | 100 |
| CN(c1nccc(-c2cnn3ncccc23)n1)C1CC1 | binding | 1 µM | 100 |
| Cc1c[nH]c2nccc(Oc3c(F)cc(Nc4cc(Cl)nc(N)n4)cc3F)c12 | cell-free assay, competition with immobilised ligand | 0.1 µM | 83 |
| C[C@H]1CCN(c2nccc(-c3cnn4ncccc34)n2)C1 | binding | 1 µM | 94 |
| N#CC1(c2ccccn2)CCN(Cc2cc(C(=O)N3CCCC3)c(=O)n3ccccc23)CC1 | cell-free assay, competition with immobilised ligand | 1 µM | 80 |
| FC(F)(F)Oc1cccc(-c2cnc3ccc(-c4ccncc4)nn23)c1 | binding, competition with immobilised ligand | 5 µM | 84 |
| CN([C@@H]1CCc2c(CC(=O)O)c3cc(S(C)(=O)=O)ccc3n2C1)S(=O)(=O)c1ccc(F)cc1 | cell-free assay, competition with immobilised ligand | 1 µM | 74 |
| CN(CCCC(F)(F)F)c1nccc(-c2cnn3ncccc23)n1 | binding | 1 µM | 100 |
| CN(C)C(=O)Cn1cc(-c2nc([C@@](C)(c3ccc(-c4cnc(N)nc4)cc3)C3CC3)no2)cn1 | cell-free assay, competition with immobilised ligand | 1 µM | 78 |
| C[C@@H](c1ccc(-n2cnc3c(N)ncnc32)cc1)N1CCc2nn(C)c(Cc3ccccc3)c2C1=O | binding, competition with immobilised ligand | 0.1 µM | 76 |
| COc1ccc2c(c1)O[C@@H](c1ccc(OC)c(OC)c1)C[C@H]2NC(=O)C1(c2ccc3c(c2)OC(F)(F)O3)CC1 | cell-free assay, competition with immobilised ligand | 1 µM | 82 |
| CN(C)c1ncc(F)c(-c2cnn3ncccc23)n1 | binding | 1 µM | 100 |
| O=C(NCCCN1CCOCC1)c1ccc(Nc2ncc(Cl)c(-c3ccc(Cl)s3)n2)cc1 | binding, competition with immobilised ligand | 1 µM | 100 |
